Source: PubChem (several laboratories)
PMI act: increases human mannose-6-phosphate isomerase activity; purified human PMI, coupled resazurin fluorescence, 20 min; stronger effect = higher value; 1 = vehicle control, 0 substrate-free wells; 190,000 tested, 0.005% active; P34949; activation factor at 20 µM;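 active = activation factor of 2 or more at 20 µM, relative to plate controls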
Target sequence (P34949 whole entry, looked up): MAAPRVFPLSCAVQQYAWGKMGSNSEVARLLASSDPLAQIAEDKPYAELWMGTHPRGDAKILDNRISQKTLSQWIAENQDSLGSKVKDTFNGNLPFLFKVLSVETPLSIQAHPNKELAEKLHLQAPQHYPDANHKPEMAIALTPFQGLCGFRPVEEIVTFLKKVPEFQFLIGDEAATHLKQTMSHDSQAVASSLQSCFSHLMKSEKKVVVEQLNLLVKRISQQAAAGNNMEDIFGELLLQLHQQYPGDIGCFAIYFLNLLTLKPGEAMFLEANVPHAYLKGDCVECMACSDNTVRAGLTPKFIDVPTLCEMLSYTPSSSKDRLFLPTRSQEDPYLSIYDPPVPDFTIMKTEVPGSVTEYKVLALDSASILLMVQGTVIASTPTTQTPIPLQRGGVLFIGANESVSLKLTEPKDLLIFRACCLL
WT yeast gro inh: growth inhibition of WT yeast, mitochondrial fusion screen | AID 1362 | mitochondrial fusion phenotypic screen, WT strain | inhibition, % at 10 µM | 190,000 tested, 2.1% active; in the data active = inhibition above about 58%; tested in S. cerevisiae
PMI act hi M6P: PMI (human) activation, high substrate; activation factor at 20 µM; P34949; 190,000 tested, 0.34% active; coupled PMI enzyme assay, resazurin fluorescence, 20 min; stronger effect = higher value; 1 = untreated enzyme, 0 = substrate-free blank; AID 1216;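 active = activation factor of 2 or more at 20 µM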
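Test system: human phosphomannose isomerase with PGI, G6PDH, diaphorase coupling enzymes; Amount: PMI at 15 ng/mL final; Reagent: Mannose-6-phosphate 1.0 mM (near-saturating) plus 0.22 mM NADP+; Timing: 20 min, room temperature; Technique: resorufin fluorescence at Ex 544/Em 590 nm; Dosing: 20 µM single dose.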
Lmaj promast: Leishmania major promastigote growth inhibition. AID 1063. 200,000 tested, 9% active. Leishmania major promastigotes, resazurin fluorescence viability. inhibition, % at 10 µM; in the data active = inhibition above about 50%;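 note: promastigotes grown with compound for 44 hours at 28 °C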
Diaphorase act: counter-screen for diaphorase-based assays: diaphorase activators and chemical reducers | Diaphorase/resazurin coupled assay, resorufin fluorescence, 16 min; stronger effect = higher value; 1 = vehicle wells, 0 = NADH-free wells | activation factor at 20 µM | 190,000 tested, 0.005% active | AID 1229;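 active = diaphorase activity raised at least twofold by the compound at 20 µM; inactive = activation factor below 2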
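Material: bacterial diaphorase enzyme (C. kluyveri); amount: enzyme 0.07 U/mL final; reagent: NADH substrate 0.114 mM plus resazurin dye 0.1 mM, final; doses: single compound dose of 20 µM, 1% DMSO final; timing: 16 min enzyme reaction, ambient temperature; measured by: fluorescence of resorufin, 544 nm excitation, 590 nm emission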
Numbers without * were called inactive; . = no result given. Only some compounds are listed: those with a hit (about 10% of all), similar ones and a draw of the others.

SMILES	PMI act	WT yeast gro inh	PMI act hi M6P	Lmaj promast	Diaphorase act
Cn1c(O)c(C(=O)c2ccccc2)c(=O)n(C)c1=O	1.1	1	1.2	-9	0.9
CN1CCN(c2ccc(N)cc2Cl)CC1	1.1	6	0.8	-4	1.1
O=C(CNC1CCCC1)Nc1ccc(N2CCCCCC2)cc1	0.9	-3	0.7	85*	1
CCc1ccc(CN2CCN(C(=O)Cc3ccccc3)CC2)cc1	0.8	29	0.8	-6	0.7
CC1(C)NCCN2C(=O)CSC21 (stereo not given)	1	6	1.1	-2	1
CN(C=O)CP(=O)(O)CN(C)C=O	0.9	4	0.9	-4	0.8
Oc1cccc(/C=N/NP(=S)(c2ccccc2)c2ccccc2)c1	0.9	16	0.9	83*	0.7
Clc1cccc(CN2CCCCC2c2cccnc2)c1 (stereo not given)	1.1	9	1.1	90*	0.9
CN1C[C@@H]2C[C@@H](c3cccn3-c3ccccn3)N3CCC[C@@]23C1=O	0.9	-10	0.8	-1	0.7
O=C1/C(=C/c2cc([N+](=O)[O-])ccc2Cl)N2CCC1CC2	0.9	-3	1	74*	1
O=C(c1ccc(N2CC3CC(C2)c2cccc(=O)n2C3)c([N+](=O)[O-])c1)N1CCCC1 (stereo not given)	1	-6	1	-3	1
COc1c2c(cc3c1OCO3)CC[N+](C)=C2	1	10	0.9	-14	0.2
COc1ccccc1CN1CCCC(C(=O)c2ccccc2SC)C1 (stereo not given)	0.8	13	0.8	68*	0.9
CC1(C)CC(=O)C=C(NCCN2CCN(C(=O)Cc3ccc(Cl)cc3)CC2)C1	1.1	-13	1.1	-4	0.8
N#CCCn1cc(C(=O)Nc2ccccc2Br)c(-c2ccc([N+](=O)[O-])cc2)n1	0.9	-1	1	-1	0.9
CCOC(=O)C1(CCc2ccccc2)CCN(Cc2cccc3cnccc23)CC1	0.8	22	0.8	82*	0.8
O=C1NC(=O)C(CCc2ccncc2)(Cc2cccc(Cl)c2Cl)C(=O)N1c1ccc(Br)cc1 (stereo not given)	0.9	75*	0.9	92*	0.9
CCC(C)(C)n1nnnc1C(c1cccs1)N1CC=C(c2ccc(F)cc2)CC1 (stereo not given)	1	72*	0.9	2	0.7
CCCCCCn1c(=O)c(C(=O)Nc2nnc(C)s2)c(O)c2ccccc21	.	36	.	4	.
OC(c1cccc(Cl)c1)(c1cccc(Cl)c1)C1CN2CCC1CC2 (stereo not given)	1.1	-16	1.1	100*	1.4
Nc1ccccc1C(=O)OCc1ccc([N+](=O)[O-])cc1	0.9	-39	0.9	-6	0.9
Nc1nc(SCCC(F)=C(F)F)n[nH]1	1	4	1	-4	0.9
COc1ccc(C(CC(=O)N2CCC3(CC2)OCCO3)NS(=O)(=O)c2ccc(C)cc2)cc1 (stereo not given)	1	-11	0.9	-5	1
CN1CCN(c2ccc(S(C)(=O)=O)cc2[N+](=O)[O-])CC1	1.1	-20	1.1	54*	1.1
COCCCNC(=O)c1c(NC(=O)c2ccco2)n(Cc2ccccc2)c2nc3ccccc3nc12	0.8	-12	0.9	97*	0.7
SMILES	PMI act	WT yeast gro inh	PMI act hi M6P	Lmaj promast	Diaphorase act
CCN(CC)S(=O)(=O)c1ccc(C)c(NCC(=O)Nc2ccc(C#N)c(Cl)c2)c1	1	9	1	25	0.8
CN1CCN(c2c(F)cc([N+](=O)[O-])c(N)c2Br)CC1	1.1	15	1.1	11	1
CNc1cc(Cl)c2nonc2c1[N+](=O)[O-]	0.8	54	0.5	75*	0.6
CN1C(=O)c2ccccc2NC(=O)C1Cc1ccccc1 (stereo not given)	1.1	-1	1.1	-2	1.2
Cc1cc([N+](=O)[O-])c(Cl)cc1NC(=O)C(C)C	1	-6	1	58*	0.9
CCCCc1nc2ccccc2c(=O)n1-c1ccc(Cl)cc1[N+](=O)[O-]	1	64*	1	-4	0.6
